# Article PMC2605181 (Nature chemical biology, 2008)
# Entries after “also recorded” stand apart in the source; their conditions may differ.
# Columns and labels:
# MAGL [1] = target: T1, MAGL (Mus musculus, UniProt O35678); experiment: Competitive ABPP; format: biochemical; conditions: for inhibition of MAGL by competitive ABPP: 30 min
# T1 sequence (O35678 1-303): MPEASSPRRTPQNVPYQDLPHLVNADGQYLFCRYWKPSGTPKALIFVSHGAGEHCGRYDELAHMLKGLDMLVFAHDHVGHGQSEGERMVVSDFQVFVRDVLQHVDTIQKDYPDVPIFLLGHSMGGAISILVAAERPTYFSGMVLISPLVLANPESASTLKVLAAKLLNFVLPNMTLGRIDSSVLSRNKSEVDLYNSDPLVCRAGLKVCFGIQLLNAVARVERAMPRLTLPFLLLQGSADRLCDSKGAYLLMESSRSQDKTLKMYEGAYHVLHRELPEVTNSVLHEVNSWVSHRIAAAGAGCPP
# FAAH [2] = target: T2, FAAH (Mus musculus, UniProt O08914); experiment: Competitive ABPP; format: biochemical; conditions: for inhibition of FAAH by competitive ABPP: mouse brain membrane proteome, 30 min, Fig. 1b
# T2 sequence (O08914 1-579): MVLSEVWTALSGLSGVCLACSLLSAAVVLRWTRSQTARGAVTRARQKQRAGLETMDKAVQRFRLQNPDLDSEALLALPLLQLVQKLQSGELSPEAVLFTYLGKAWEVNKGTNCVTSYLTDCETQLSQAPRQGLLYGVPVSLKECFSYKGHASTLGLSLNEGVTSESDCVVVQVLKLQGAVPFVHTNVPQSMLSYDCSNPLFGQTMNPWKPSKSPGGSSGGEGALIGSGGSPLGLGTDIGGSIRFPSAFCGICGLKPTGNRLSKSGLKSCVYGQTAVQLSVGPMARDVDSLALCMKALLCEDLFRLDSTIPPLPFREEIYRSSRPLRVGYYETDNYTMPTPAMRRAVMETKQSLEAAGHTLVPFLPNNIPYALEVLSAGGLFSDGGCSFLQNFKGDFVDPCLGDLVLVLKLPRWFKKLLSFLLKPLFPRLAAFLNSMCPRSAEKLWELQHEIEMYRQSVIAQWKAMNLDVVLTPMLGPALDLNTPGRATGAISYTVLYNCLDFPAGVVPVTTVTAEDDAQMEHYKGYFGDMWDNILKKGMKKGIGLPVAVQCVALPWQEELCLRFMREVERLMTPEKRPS
# Procedure, shortened: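 Mouse brain membrane proteome (1 mg ml-1 in PBS) preincubated with test compound (1 nM to 10 μM) for 30 min at 37°C, then FP-rhodamine (2 μM final) for 30 min at room temperature, quenched, SDS-PAGE, in-gel fluorescence; DMSO control. kobs [I]-1: proteome with 0.01-15 μM for 10-40 min at 37°C, aliquots FP-rhodamine-labelled 2 min every 10 min; FAAH band density fit exponentially for pseudo-first-order constants.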
# ABHD6 = target: T3, ABHD6 (Mus musculus, UniProt Q8R2Y0); experiment: Competitive ABPP; format: biochemical; conditions: for inhibition of ABHD6 by competitive ABPP: mouse brain membrane proteome, 30 min, Fig. 1b
# T3 sequence (Q8R2Y0 1-336): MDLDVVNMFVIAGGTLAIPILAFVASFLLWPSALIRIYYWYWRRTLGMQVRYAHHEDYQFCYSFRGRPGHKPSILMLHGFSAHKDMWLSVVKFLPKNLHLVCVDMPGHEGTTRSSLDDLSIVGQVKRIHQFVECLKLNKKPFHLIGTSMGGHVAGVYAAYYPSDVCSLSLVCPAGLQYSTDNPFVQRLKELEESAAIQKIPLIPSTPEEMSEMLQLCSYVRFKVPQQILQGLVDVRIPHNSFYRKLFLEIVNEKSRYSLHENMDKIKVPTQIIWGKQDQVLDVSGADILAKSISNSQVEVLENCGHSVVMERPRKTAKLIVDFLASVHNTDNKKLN
# Procedure, shortened: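 Mouse brain membrane proteome at 1 mg ml-1 in PBS, preincubated with test compound (1 nM to 10 μM) for 30 min at 37°C, then FP-rhodamine (2 μM final) for 30 min at room temperature. Quenched in SDS loading buffer and boiled 5 min at 90°C. Run on SDS-PAGE with in-gel fluorescence scanning; DMSO-only proteome served as control.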
# CB1 receptors = experiment: CB1 receptor binding assay, cerebellar membranes; conditions: JZL184 0.001-10 µM
# CB2 receptors = CB2 receptors (Homo sapiens, UniProt P34972); experiment: CB2 receptor binding assay, CB2 transfected CHO cell membranes; conditions: JZL184 0.0005-5 µM
# MAGL [3] = target: T1, MAGL; experiment: MAGL activity of brain membranes from treated mice; format: in vivo; conditions: 16 mg kg^-1 i.p., 4 h
# FAAH [4] = target: T2, FAAH; experiment: FAAH activity of brain membranes from treated mice; format: in vivo
# Procedure, shortened: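 Male C57Bl/6J mice (6-8 weeks, 20-26 g) dosed i.p. in 4:1 v/v PEG300:Tween80, with vehicle-only controls. Killed by decapitation under isoflurane 0.5-24 h later; brain hemisected and flash frozen, one half used for membrane proteomes. FAAH activity measured by gel competitive ABPP, FP-biotin ABPP-MudPIT and LC-MS oleamide hydrolysis. Means ± SEM, n = 3-5 mice per group.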
# brain serine hydrolases = experiment: Other brain serine hydrolase activities from treated mice; format: in vivo, mouse; conditions: 16 mg kg^-1, 4 h
# Procedure, shortened: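 Male C57Bl/6J mice (6-8 weeks, 20-26 g) given 16 mg kg-1 i.p. in 4:1 v/v PEG300:Tween80 or vehicle alone. At 4 h, killed by decapitation under isoflurane; brain half flash frozen for protein work. Brain membrane proteomes underwent competitive ABPP with the biotinylated FP probe, then MudPIT identification of serine hydrolase activities relative to vehicle. n = 3-5 mice per group.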
# [5] = system: brain levels of 2-AG, arachidonic acid, NAEs, MAGs; experiment: Measurement of brain lipids in treated mice; format: in vivo, mouse
# [6] = system: interstitial brain levels of 2-AG and AEA; experiment: In vivo microdialysis, nucleus accumbens, neuronal depolarization; parameters: species or system mouse; conditions: 10 mg kg^-1 i.p.
# Procedure, shortened: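 Male C57Bl/6 mice received test compound at t = -60 min. Dialysate was sampled from nucleus accumbens. Depolarization was by perfusion with high potassium/calcium artificial CSF at t = 0-90 min. […] Mean ± SEM; n = 8 treated, 6 vehicle.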
# mice [7] = experiment: Tail immersion test of acute thermal pain sensation; format: in vivo, mouse
# Procedure, shortened: (§1)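 Test compound was given in 4:1 v/v PEG300:Tween80 at 4 μl g-1: i.p. for tail immersion and acetic acid stretching; p.o. in PEG300 for formalin phase 1 (40 mg kg-1). Rimonabant was given in 18:1:1 saline:ethanol:alkamuls-620. Vehicle and rimonabant-pretreated groups were compared; mean ± SEM, n = 6-14 mice per group.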
# mice [8] = experiment: Acetic acid writhing; format: in vivo, mouse
# Procedure, shortened: as §1
# mice [9] = experiment: Formalin test; format: in vivo, mouse
# Procedure, shortened: as §1
# mice [10] = experiment: Rectal temperature; format: in vivo, mouse
# Procedure, shortened: (§2)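 Measured as part of the cannabinoid tetrad test in mice. Test compound was dissolved in 4:1 v/v PEG300:Tween80 by vortexing, sonication and gentle heating, and given i.p. at 4 μl g-1 body weight; vehicle-only group as control. Rimonabant, where used, was given in 18:1:1 v/v/v saline:ethanol:alkamuls-620.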
# mice [11] = experiment: Locomotor activity; format: in vivo, mouse
# Procedure, shortened: as §2
# mice [12] = experiment: Catalepsy bar test and overt behaviour; format: in vivo, mouse
# Procedure, shortened: as §2
# [13] = Time course of JZL184 in mouse brain; format: in vivo; conditions: C57Bl/6J
# MAGL [14] = conditions: cited from earlier work
# [15] = cited from earlier work
# [16] = mouse brain membrane proteome, Fig. 1b
# [17] = brain membrane proteome, FP-rhodamine labeling
# [18] = 16 mg kg^-1 i.p., wild-type / CB1+/+ mice
# [19] = rimonabant 3 mg kg^-1 pre-treatment
# Chain of CB2 receptors (P34972 whole entry): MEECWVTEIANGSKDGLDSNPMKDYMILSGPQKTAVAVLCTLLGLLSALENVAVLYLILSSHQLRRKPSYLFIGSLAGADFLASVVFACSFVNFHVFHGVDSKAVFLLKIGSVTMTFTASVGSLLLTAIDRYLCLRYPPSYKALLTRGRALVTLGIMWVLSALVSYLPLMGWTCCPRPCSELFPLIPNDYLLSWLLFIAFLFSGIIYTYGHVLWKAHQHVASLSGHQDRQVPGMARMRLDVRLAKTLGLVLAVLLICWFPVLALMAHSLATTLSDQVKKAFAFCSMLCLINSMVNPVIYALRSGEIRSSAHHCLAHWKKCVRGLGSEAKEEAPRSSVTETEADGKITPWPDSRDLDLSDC
compound,measurement,setting,value
COc1ccc(C(O)(c2ccc(OC)cc2)C2CCN(C(=O)Oc3ccc([N+](=O)[O-])cc3)CC2)cc1 [JZL175],selectivity for MAGL over FAAH and ABHD6 by competitive ABPP,MAGL [1]; [16],exhibited selectivity for MAGL over both FAAH and ABHD6
O=C(Oc1ccc([N+](=O)[O-])cc1)N1CCC(C(O)(c2ccc3c(c2)OCO3)c2ccc3c(c2)OCO3)CC1 [JZL184],blockade of MAGL activity by competitive ABPP,"MAGL [1]; as low as 50 nM JZL184, 30 min preincubation",Near-complete blockade
same,kobs [I]^-1 for MAGL,MAGL [1]; [17],4400 M⁻¹ s⁻¹
same,concentration at which inhibition of FAAH is observed by competitive ABPP,FAAH [2]; 30 min preincubation,10 µM
same,kobs [I]^-1 for FAAH,FAAH [2]; [17],13 M⁻¹ s⁻¹
same,concentration at which inhibition of ABHD6 is observed by competitive ABPP,ABHD6; 30 min preincubation,10 µM
same,interaction with CB1 receptors (displacement of 3H-rimonabant),CB1 receptors,did not interact
same,interaction with CB2 receptors (radioligand displacement),CB2 receptors,did not interact
same,"blockade of brain MAGL activity (competitive ABPP, ABPP-MudPIT)",MAGL [3],near-complete blockade
same,residual brain 2-AG hydrolysis activity,MAGL [3],15 % of control
same,inhibition of brain FAAH by ABPP-MudPIT,"FAAH [4]; 16 mg kg^-1, 4 h",partial inhibition
same,"brain FAAH blockade, maximum at any time point","FAAH [4]; 16 mg kg^-1 i.p., 0.5-24 h",≤ 70%
same,effect on other brain serine hydrolases by ABPP-MudPIT,brain serine hydrolases,none of the other ∼40 brain serine hydrolases profiled by ABPP-MudPIT were significantly affected
same,elevation of brain 2-AG above control levels,"[5]; 16 mg kg^-1 i.p., for at least 8 h",7-9 fold
same,elevation of brain 2-AG (summary statement),[5]; administration to mice,8 fold
same,elevation of brain 2-AG levels above baseline,"[5]; higher doses (up to 40 mg kg^-1 i.p.), 4 h",8-10 fold
same,period for which elevated brain 2-AG levels were maintained,[5]; single dose,at least 8 h
same,baseline interstitial levels of 2-AG (before depolarization),[6]; 1 h prior to depolarization,did not observe changes
same,interstitial brain levels of 2-AG following neuronal depolarization,[6]; nucleus accumbens,dramatically elevated
same,interstitial brain levels of AEA,[6]; nucleus accumbens,did not affect; also recorded: no significant alteration
same,antinociception in tail immersion test,"mice [7]; 16 mg kg^-1 i.p., 2 h, wild-type / CB1+/+ mice",significant analgesic activity; also recorded: antinociceptive effects
same,antinociception in acetic acid writhing test,"mice [8]; 16 mg kg^-1, 2 h",significant analgesic activity; also recorded: antinociceptive effects
same,"antinociception in formalin test, phase 1",mice [9]; 40 mg kg^-1 p.o.,antinociceptive effects
same,"antinociception in formalin test, phase 2",mice [9]; 40 mg kg^-1 p.o.,antinociceptive effects
same,analgesic activity in formalin test,"mice [9]; text: 16 mg kg^-1, 2 h",significant analgesic activity
same,hypothermia in CB1^-/- mice,"mice [10]; 16 mg kg^-1 i.p., CB1^-/- mice","did not produce significant hypomotility, hypothermia, or analgesia"
same,hypothermia,mice [10]; [18],significant hypothermia
same,hypomotility in CB1^-/- mice,"mice [11]; 16 mg kg^-1 i.p., CB1^-/- mice","did not produce significant hypomotility, hypothermia, or analgesia"
same,hypomotility,mice [11]; [18],hypomotility
same,catalepsy in the bar test,mice [12]; 16 mg kg^-1 i.p.,"did not, however, induce catalepsy; also recorded: did not develop catalepsy"
same,overt posture and appearance (spontaneous limb splaying),mice [12]; JZL184-treated mice,appeared generally normal
same,half-life,[13],~7 h
CCCCC/C=C\C/C=C\C/C=C\C/C=C\CCCCN1C(=O)C=CC1=O [NAM],selectivity for MAGL over FAAH and other serine hydrolases,MAGL [14],some selectivity
same,potentiation of pharmacological effects of 2-AG in vivo,[15],potentiate the pharmacological effects of 2-AG
"NC(=O)c1cccc(-c2cccc(OC(=O)NC3CCCCC3)c2)c1 [URB597, reference compound]",brain FAAH activity,FAAH [4]; URB597 10 mg kg^-1 i.p.,completely inhibited
same,brain 2-AG or arachidonic acid levels,[5]; URB597 10 mg kg^-1 i.p.,without altering
same,brain anandamide and other NAEs,[5]; URB597 10 mg kg^-1 i.p.,significant elevations
CN(Cc1cccc(-c2ccncc2)c1)C(=O)Oc1ccc([N+](=O)[O-])cc1 [WWL98],inhibition of MAGL by competitive ABPP,MAGL [1]; [16],inhibited
same,inhibition of FAAH by competitive ABPP,FAAH [2],inhibited
same,inhibition of ABHD6 by competitive ABPP,ABHD6,inhibited
O=C(Oc1ccc([N+](=O)[O-])cc1)N1CCN(C(c2ccc(F)cc2)c2ccc(F)cc2)CC1 [WWL152],inhibition of MAGL by competitive ABPP,MAGL [1]; [16],preserve potency
same,inhibition of FAAH by competitive ABPP,FAAH [2],greatly reducing activity for FAAH
same,inhibition of ABHD6 by competitive ABPP,ABHD6,preserve potency
COc1ccc(C(c2ccc(OC)cc2)N2CCN(C(=O)Oc3ccc([N+](=O)[O-])cc3)CC2)cc1 [WWL162],inhibition of MAGL by competitive ABPP,MAGL [1]; [16],preserve potency
same,inhibition of FAAH by competitive ABPP,FAAH [2],greatly reducing activity for FAAH
same,inhibition of ABHD6 by competitive ABPP,ABHD6,preserve potency
"Cc1c(C(=O)NN2CCCCC2)nn(-c2ccc(Cl)cc2Cl)c1-c1ccc(Cl)cc1 [rimonabant, reference compound]",blockade of JZL184 effect in tail immersion test,mice [7]; [19],blocked
same,blockade of JZL184 effect in acetic acid writhing test,mice [8]; [19],blocked
same,blockade of JZL184 effect in formalin test,mice [9]; [19],blocked
same,blockade of hypothermic effect of JZL184,mice [10]; [19],completely blocked
same,effect of rimonabant on its own on movement,mice [11]; rimonabant 3 mg kg^-1,significant reductions in movement
same,blockade of JZL184-induced immobility,mice [11]; [19],partial blockade
